Experimental data from ChEMBL document CHEMBL3588785 (J Med Chem, 2015).
Converted amounts (≈) assume the structure as drawn. The source made the active and inactive calls. The rule behind the calls is not given here.

Tests used:
[1] = Solubility of the compound in aqueous phosphate buffer at 25 degC at pH 7.4 after 24 hrs; assay type: physicochemical
[2] = 1-Octanol-aqueous phosphate buffer partition coefficient, logD of the compound at pH 7.4; assay type: physicochemical
In short: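 Partition of compound between 1-octanol and aqueous phosphate buffer, pH 7.4; reported as distribution coefficient.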

A-375 = assay: Antiproliferative activity against human A375 cells harboring B-RAF V600E mutant after 72 hrs by Cellomics ArrayScanTM VTI imaging analysis; assay type: functional, cell-based; conditions: A-375, 72 h
[3] = molecular target: T1, Mitogen-activated protein kinase 1 (Homo sapiens, UniProt P28482); assay: Inhibition of MEK U911-activated ERK2 (unknown origin) using Erktide as substrate preincubated with enzyme for 20 mins prior to substrate addition by RapidFire Mass Spectrometry in presence of ATP at higher concentration
[4] = molecular target: T1, Mitogen-activated protein kinase 1; assay: Inhibition of MEK U911-activated ERK2 (unknown origin) using Erktide as substrate preincubated with enzyme for 20 mins prior to substrate addition by RapidFire Mass Spectrometry in presence of ATP at Km concentration
[5] = molecular target: T2, Mitogen-activated protein kinase; ERK1/ERK2 (Homo sapiens, UniProt P27361+P28482); assay: Inhibition of ERK1/2 in human A375 cells harboring B-RAF V600E mutant assessed as decrease in phospho-RSK level after 2 hrs by Cellomics ArrayScanTM VTI imaging analysis; assay type: cell-based; conditions: a-375
[6] = Intrinsic clearance in human liver microsomes; assay type: ADME; conditions: read-out: CLH
[7] = molecular target: Dual specificity mitogen-activated protein kinase kinase 1 (Homo sapiens, UniProt Q02750); assay: Inhibition of MEK1 (unknown origin) autophosphorylation incubated with enzyme for 20 mins prior to ATP addition by ADP Glo kinase assay in presence of ATP at Km concentration
[8] = molecular target: T1, Mitogen-activated protein kinase 1; assay: Inhibition of ERK2 in human A375 cells harboring B-RAF V600E mutant assessed as decrease in phospho-ERK2 level after 2 hrs by Cellomics ArrayScanTM VTI imaging analysis; assay type: cell-based, A-375
Hepatocyte = assay: Intrinsic clearance in rat hepatocytes; assay type: ADME, cell-based
Homo sapiens [9] = species on record: Homo sapiens; assay: Selectivity for ERK (unknown origin) over MEK1 (unknown origin) at 1 uM
In short: (§1)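 Panel of 125 kinases screened with compound at 1 µM; kinases inhibited above 75% were recorded.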

Homo sapiens [10] = species on record: Homo sapiens; assay: Selectivity for ERK (unknown origin) over C-RAF (unknown origin) at 1 uM; in short: as §1
Homo sapiens [11] = species on record: Homo sapiens; assay: Selectivity for ERK (unknown origin) over FLT1 (unknown origin) at 1 uM; in short: as §1
Homo sapiens [12] = species on record: Homo sapiens; assay: Selectivity for ERK (unknown origin) over DYRK2 (unknown origin) at 1 uM; in short: as §1
[13] = Stability in pH 7.4 buffer assessed as drug hydrolysis; assay type: physicochemical
In short: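 Compound held in pH 7.4 buffer alone at 37 °C, monitored over 11 hrs for hydrolysis.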

[14] = molecular target: Mitogen-activated protein kinase 3 (Mus musculus) (UniProt Q63844); assay: Binding affinity to ERK1 in mouse fibroblasts assessed as half-life
[15] = molecular target: Mitogen-activated protein kinase 1 (Mus musculus) (UniProt P63085)
[16] = GSH reactivity assessed as half life
[17] = molecular target: T2, Mitogen-activated protein kinase; ERK1/ERK2; conditions: Calu-6, 500 nM
Homo sapiens [18] = species on record: Homo sapiens; assay: Selectivity for ERK (unknown origin) over IR (unknown origin) at 1 uM; in short: as §1
Homo sapiens [19] = species on record: Homo sapiens; assay: Selectivity for ERK (unknown origin) over MET (unknown origin) at 1 uM; in short: as §1
Homo sapiens [20] = species on record: Homo sapiens; assay: Selectivity for ERK (unknown origin) over AUR-C (unknown origin) at 1 uM; in short: as §1
Homo sapiens [21] = species on record: Homo sapiens; assay: Selectivity for ERK (unknown origin) over AXL (unknown origin) at 1 uM; in short: as §1
Homo sapiens [22] = species on record: Homo sapiens; assay: Selectivity for ERK (unknown origin) over TRKA (unknown origin) at 1 uM; in short: as §1
Homo sapiens [23] = species on record: Homo sapiens; assay: Selectivity for ERK (unknown origin) over AUR-B (unknown origin) at 1 uM; in short: as §1
Homo sapiens [24] = species on record: Homo sapiens; assay: Selectivity for ERK (unknown origin) over FAK (unknown origin) at 1 uM; in short: as §1
Homo sapiens [25] = species on record: Homo sapiens; assay: Selectivity for ERK (unknown origin) over CDK7 (unknown origin) at 1 uM; in short: as §1
Homo sapiens [26] = species on record: Homo sapiens; assay: Selectivity for ERK (unknown origin) over CDK1 (unknown origin) at 1 uM; in short: as §1
Homo sapiens [27] = species on record: Homo sapiens; assay: Selectivity for ERK (unknown origin) over IGF-1R (unknown origin) at 1 uM; in short: as §1
[28] = molecular target: T1, Mitogen-activated protein kinase 1; assay: Covalent binding to ERK2 (unknown origin) after 2 hrs by mass spectrometry
In short: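 ERK2 protein incubated with compound at 3-fold molar excess over protein, room temperature, 2 hours; sample diluted 10-fold and loaded immediately for intact-mass MS.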

[29] = Stability to hydrolysis in pH 7.4 buffer measured over 11 hrs at 37 degC
[30] = Clearance in mouse hepatocytes measured per 10^6 cells; assay type: ADME, cell-based, Hepatocyte; conditions: read-out: CLH
[31] = AUC (0 to t) in mouse at 100 mg/kg, po; assay type: ADME, organism-based; conditions: in vivo
Homo sapiens [32] = species on record: Homo sapiens; assay: Selectivity for ERK (unknown origin) over SRC (unknown origin) at 1 uM; in short: as §1

Dual specificity mitogen-activated protein kinase kinase 1, sequence (Q02750 whole entry): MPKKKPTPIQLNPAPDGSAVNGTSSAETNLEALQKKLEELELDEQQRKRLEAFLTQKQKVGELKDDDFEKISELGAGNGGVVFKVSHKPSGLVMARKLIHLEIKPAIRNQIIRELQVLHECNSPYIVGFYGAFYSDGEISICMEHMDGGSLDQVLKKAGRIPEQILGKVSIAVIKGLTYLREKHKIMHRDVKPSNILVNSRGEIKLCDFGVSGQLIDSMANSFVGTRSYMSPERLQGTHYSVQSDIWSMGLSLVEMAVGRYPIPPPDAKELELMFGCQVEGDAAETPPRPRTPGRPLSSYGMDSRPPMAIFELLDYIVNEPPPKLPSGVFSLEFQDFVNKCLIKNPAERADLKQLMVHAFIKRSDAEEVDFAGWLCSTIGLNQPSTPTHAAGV
Mitogen-activated protein kinase 3 (Mus musculus), sequence (Q63844 whole entry): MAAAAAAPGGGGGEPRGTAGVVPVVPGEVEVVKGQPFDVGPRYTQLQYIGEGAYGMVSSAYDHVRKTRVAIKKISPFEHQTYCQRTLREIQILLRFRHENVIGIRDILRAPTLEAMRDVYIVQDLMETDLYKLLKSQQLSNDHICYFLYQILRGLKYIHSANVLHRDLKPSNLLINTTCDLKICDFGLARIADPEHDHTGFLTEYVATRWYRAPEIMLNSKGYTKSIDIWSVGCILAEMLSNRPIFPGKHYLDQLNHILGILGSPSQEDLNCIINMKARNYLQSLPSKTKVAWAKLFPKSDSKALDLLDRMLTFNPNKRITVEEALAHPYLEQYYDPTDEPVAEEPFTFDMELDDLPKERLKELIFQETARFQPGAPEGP
Mitogen-activated protein kinase 1 (Mus musculus), sequence (P63085 whole entry): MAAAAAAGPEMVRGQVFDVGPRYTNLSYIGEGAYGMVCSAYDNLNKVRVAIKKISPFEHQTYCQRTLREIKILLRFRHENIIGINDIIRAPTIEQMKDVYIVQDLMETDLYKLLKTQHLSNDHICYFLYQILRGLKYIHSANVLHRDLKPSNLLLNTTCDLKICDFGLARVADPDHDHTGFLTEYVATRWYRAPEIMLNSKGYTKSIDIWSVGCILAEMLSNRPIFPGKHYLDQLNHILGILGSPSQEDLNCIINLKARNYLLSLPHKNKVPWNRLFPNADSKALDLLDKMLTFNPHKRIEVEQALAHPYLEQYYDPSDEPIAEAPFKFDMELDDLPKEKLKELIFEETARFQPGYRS

Compound	solubility at 24 h [1]	logD [2]	IC50 (A-375)	IC50 [3]	IC50 [4]	IC50 [5]	microsomal CLint [6]	IC50 [7]	IC50 [8]	CLH (Hepatocyte)	Selectivity ratio (Homo sapiens [9])	Selectivity ratio (Homo sapiens [10])	further results
O=C(Nc1ccc2[nH]nc(-c3ccncc3)c2c1)[C@@H]1CCN(CC(=O)N2CCN(c3ccc(-c4ncccn4)cc3)CC2)C1	< 2.1 µM	3.2	70 nM	–	–	–	–	–	–	–	–	–	–
C=CC(=O)Nc1ccccc1Nc1nc(Nc2ccnn2C)ncc1C	990 µM (≈ 346 µg/mL)	2.1	240 nM	47 nM	39 nM	280 nM	19 µL/min/mg	260 nM	66 nM	33 µL/min/mg	–	–	–
CCC(=O)Nc1ccccc1Nc1nc(NC2CCOCC2)ncc1Cl	–	–	6600 nM	4000 nM	480 nM	> 30000 nM	–	–	> 30000 nM	–	–	–	–
C=CC(=O)Nc1ccccc1Nc1cc(NC2CCOCC2)ncc1Cl	40 µM (≈ 14.9 µg/mL)	2.5	680 nM	60 nM	42 nM	400 nM	24 µL/min/mg	> 10000 nM	120 nM	270 µL/min/mg	2	2	–
C=CC(=O)Nc1ccccc1Nc1nc(N[C@H]2CC[C@H](N(C)C)CC2)ncc1Cl	770 µM (≈ 320 µg/mL)	0.9	120 nM	90 nM	85 nM	200 nM	< 3 µL/min/mg	> 10000 nM	72 nM	25 µL/min/mg	4	4	Selectivity ratio (Homo sapiens [11]): 4; Selectivity ratio (Homo sapiens [12]): 4
C=CC(=O)Nc1cnccc1Nc1nc(NC2CCOCC2)ncc1Cl	150 µM (≈ 56.2 µg/mL)	2.3	41 nM	3 nM	3.1 nM	28 nM	13 µL/min/mg	> 10000 nM	6.7 nM	> 250 µL/min/mg	2	2	Stability [13]: Stable; T1/2 [14]: 120 h; T1/2 [15]: 54 h; T1/2 [16]: 0.7 h; inhibition [17]: Active
CNC(=O)c1ccc(F)cc1Nc1cc(Nc2cc(C)nn2C)ncc1C(F)(F)F	15 µM (≈ 6.34 µg/mL)	3.8	1400 nM	340 nM	44 nM	5100 nM	–	> 10000 nM	8700 nM	–	–	–	Selectivity ratio (Homo sapiens [18]): 10; Selectivity ratio (Homo sapiens [19]): 10; Selectivity ratio (Homo sapiens [20]): 10; Selectivity ratio (Homo sapiens [21]): 10; Selectivity ratio (Homo sapiens [22]): 10; Selectivity ratio (Homo sapiens [23]): 10; Selectivity ratio (Homo sapiens [24]): 10; Selectivity ratio (Homo sapiens [25]): 10; Selectivity ratio (Homo sapiens [26]): 10; Selectivity ratio (Homo sapiens [27]): 10
C=CS(=O)(=O)N1CCc2cnc(NC3CCOCC3)nc2C1	760 µM (≈ 247 µg/mL)	1	–	220 nM	370 nM	1100 nM	–	> 10000 nM	240 nM	–	2	2	Stability [13]: Stable; Activity [28]: Active; T1/2 [16]: 0.257 h; Stability [29]: Stable
CNC(=O)c1ccc(F)cc1Nc1cc(NC2CCOCC2)ncc1C(F)(F)F	8.8 µM (≈ 3.63 µg/mL)	3.4	3400 nM	380 nM	40 nM	2400 nM	–	> 10000 nM	2100 nM	–	–	4	Selectivity ratio (Homo sapiens [19]): 4; Selectivity ratio (Homo sapiens [24]): 4; Selectivity ratio (Homo sapiens [25]): 4
C=CC(=O)Nc1ccccc1Nc1nc(NC2CCOCC2)ncc1C	170 µM (≈ 60.1 µg/mL)	2	470 nM	88 nM	77 nM	740 nM	13 µL/min/mg	> 10000 nM	170 nM	59 µL/min/mg	2	2	–
C=CS(=O)(=O)N1CCc2[nH]nc(-c3ccnc(C)c3)c2C1	300 µM (≈ 91.3 µg/mL)	1.6	1400 nM	110 nM	74 nM	1000 nM	–	4900 nM	380 nM	–	5	5	Selectivity ratio (Homo sapiens [11]): 5
CCS(=O)(=O)N1CCc2cnc(NC3CCOCC3)nc2C1	–	–	–	> 10000 nM	9000 nM	> 30000 nM	–	–	10000 nM	–	–	–	–
CC(C)Nc1cc(-c2c[nH]c(C(=O)N[C@H](CO)c3cccc(Cl)c3)c2)c(Cl)cn1 [ULIXERTINIB]	8.5 µM (≈ 3.68 µg/mL)	> 4	180 nM	–	–	–	–	–	–	–	–	–	–
C=CC(=O)Nc1ccccc1Nc1nc(NC2CCOCC2)ncc1C(F)(F)F	59 µM (≈ 24 µg/mL)	2.9	53 nM	8.5 nM	6.9 nM	65 nM	38 µL/min/mg	> 10000 nM	22 nM	270 µL/min/mg	6	6	Selectivity ratio (Homo sapiens [20]): 6; hepatocyte CLint [30]: 143 µL/min/1e6 cells; AUC(0-t) [31]: 21 µM·h; Selectivity ratio (Homo sapiens [23]): 6; Selectivity ratio (Homo sapiens [25]): 6; Selectivity ratio (Homo sapiens [32]): 6
COc1cc(O)c2c(c1)/C=C/C[C@H](O)[C@@H](O)C(=O)/C=C/C[C@H](C)OC2=O	47 µM (≈ 17 µg/mL)	1.6	4100 nM	3700 nM	5100 nM	5700 nM	–	3400 nM	1600 nM	–	–	–	–
C=CS(=O)(=O)Nc1ccc2[nH]nc(-c3ccncc3)c2c1	7 µM (≈ 2.1 µg/mL)	2.2	1300 nM	17 nM	7.5 nM	470 nM	–	> 10000 nM	120 nM	–	–	8	Selectivity ratio (Homo sapiens [20]): 8; Selectivity ratio (Homo sapiens [11]): 8; Selectivity ratio (Homo sapiens [22]): 8; Selectivity ratio (Homo sapiens [23]): 8; Activity [28]: Active
C=CC(=O)Nc1ccccc1Nc1nc(Nc2ccnn2C)ncc1Cl	520 µM (≈ 192 µg/mL)	2.4	91 nM	13 nM	9.9 nM	120 nM	42 µL/min/mg	120 nM	48 nM	120 µL/min/mg	7	7	Selectivity ratio (Homo sapiens [20]): 7; Selectivity ratio (Homo sapiens [11]): 7; Selectivity ratio (Homo sapiens [23]): 7; Selectivity ratio (Homo sapiens [24]): 7
CCS(=O)(=O)Nc1ccc2[nH]nc(-c3ccncc3)c2c1	–	–	> 30000 nM	1800 nM	280 nM	> 30000 nM	–	–	10000 nM	–	–	–	–
CNC(=O)c1ccccc1Nc1cc(NC2CCOCC2)ncc1Cl	290 µM (≈ 105 µg/mL)	2.8	–	–	260 nM	10000 nM	–	> 10000 nM	7500 nM	–	–	–	–
C=CC(=O)Nc1ccccc1Nc1nc(NC2CCOCC2)ncc1Cl	46 µM (≈ 17.2 µg/mL)	2.7	57 nM	5.4 nM	8.5 nM	69 nM	67 µL/min/mg	> 10000 nM	19 nM	200 µL/min/mg	–	4	Selectivity ratio (Homo sapiens [20]): 4; Stability [13]: Stable; Selectivity ratio (Homo sapiens [11]): 4; Selectivity ratio (Homo sapiens [23]): 4; Activity [28]: Active; T1/2 [16]: 2.53 h
